From PubChem BioAssay
GPR7 antagonist: antagonists of human GPR7 (neuropeptides B/W receptor 1). P48145. GPR7-expressing cells, fluorescence antagonist assay. inhibition, % at 4.4 µM. actives 1.1% (n = 290,000). AID 1861; in the data active means inhibition above about 16%, passing the limit was not always enough;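 further: cells stimulated with the agonist NPW; 0% = agonist with vehicle and 100% = vehicle without agonist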
Target sequence (P48145 whole entry, looked up): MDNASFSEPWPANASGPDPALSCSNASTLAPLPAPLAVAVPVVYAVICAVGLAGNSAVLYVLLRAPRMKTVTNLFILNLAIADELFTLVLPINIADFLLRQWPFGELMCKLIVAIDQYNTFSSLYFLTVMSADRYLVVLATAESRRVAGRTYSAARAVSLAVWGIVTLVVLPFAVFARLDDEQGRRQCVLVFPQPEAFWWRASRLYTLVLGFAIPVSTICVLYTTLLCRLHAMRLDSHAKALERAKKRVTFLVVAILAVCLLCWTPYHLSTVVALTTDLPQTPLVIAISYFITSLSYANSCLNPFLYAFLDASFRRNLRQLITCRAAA
HSF-1 act: increases HSF-1 driven luciferase reporter signal | NIH3T3-HGL HSF-1 luciferase reporter, MG132, 8 h; 100% = twice DMSO control signal | activation, % at 9 µM | actives 1.7% (n = 300,000) | AID 504408;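 active means mean replicate activation of at least 50% with a set share of replicates each reaching 50%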;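 further: 0% = median of the neutral control wells and 100% = twice that signal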
Jurkat NFkB inh: inhibitors of the PMA/ionomycin-induced NF-kB reporter in Jurkat cells | PMA/ionomycin-induced NF-kB luciferase reporter, luminescence | actives 0.53% (n = 330,000) | inhibition, % at 4 µM | AID 435003; in the data active means inhibition above about 50%
HSF1 inh: HSF1 inhibition; AID 2098; NIH3T3-HGL HSE-luciferase, MG132-induced, luminescence 8 h; active compounds read low; activity change, negative = inhibition, % at 7.5 µM (by protocol); actives 0.77% (n = 300,000);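 active means more than half of replicate wells show activity change below -50%, luminescence cut by over half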;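 further: luciferase reports HSF-1 transcriptional activity via heat shock element; 0% = median of DMSO wells and -100% = zero luminescence signal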
T cruzi repl: blocks replication of Trypanosoma cruzi. T. cruzi beta-gal in NIH3T3, luminescence, 90 h. actives 1.4% (n = 300,000). inhibition, % (concentration not given with the values);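 active means mean inhibition across valid replicates above about 55%, limit read from the data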;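 further: signal also drops with host cell toxicity which is not excluded here; 0% = plate median of DMSO wells and 100% = zero luminescence signal; higher percent means less beta-gal luminescence so fewer parasites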
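Material: NIH/3T3 host cells with β-galactosidase reporter T. cruzi; Input: 5,000 host fibroblasts per well; Medium: DMEM, 2% fetal bovine serum; Compound: 50 nL DMSO compound solution per well; Schedule: 3 h host attachment, then at least 90 h co-culture; Detection: luminescent β-galactosidase signal after 60 min lysis.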
697 NFkB inh: lowers PMA/ionomycin-induced NF-kB signal in 697 B cells | 697 B-cell NF-kB luciferase reporter, 16 h | inhibition, % at 4 µM | actives 0.33% (n = 330,000); in the data active means inhibition above about 35%
An asterisk follows results filed as active; ? = inconclusive; nt = no result shown. Most compounds without a hit are left out; they make up all but 4.8% or so of the library.

SMILES | GPR7 antagonist | HSF-1 act | Jurkat NFkB inh | HSF1 inh | T cruzi repl | 697 NFkB inh
CCCNCC1C(Oc2ccc(Cl)cc2Cl)C(=O)N1c1cccc(C)c1C (stereo not given) | 2 | 6 | 1 | 8 | 62* | -7
CN(CCNC(=O)C1CC(=O)N(c2ccc(F)c(Cl)c2)C1)Cc1ccccc1 (stereo not given) | -6 | nt | -7 | nt | 60* | 1
CC1CCN(c2nc3ccc(C(=O)NCCCN4CCCCC4)cc3s2)CC1 | -7 | -51 | -45 | -40 | 14 | -80
O=C(Nc1ccc(OC(F)(F)F)cc1)N1CCN(c2ccnc3cc(Cl)ccc23)CC1 | -7 | 44 | 17 | 14 | 64* | -22
Cc1ccc2c(CN3CCN(CCO)CC3)cc(=O)oc2c1C | -9 | 6 | -9 | -7 | 55* | 2
COc1ccc(-n2c(O)c(/C=N/NS(=O)(=O)c3cccc([N+](=O)[O-])c3)c3ccccc3c2=O)cc1OC | -2 | 4 | -4 | 7 | 62* | 9
C/C(CC(=O)Nc1cccc2c1CCCC2)=N\NC(=O)COc1ccccc1 | 7 | 61* | 10 | 29 | -8 | 12
Clc1ccc2nc(CSc3ncn[nH]3)cn2c1 | 3 | -5 | -11 | 4 | 0 | 3
CC(C)Nc1nc(Cl)nc(N(C#N)CN2C(=O)c3ccccc3S2(=O)=O)n1 | -17 | 118* | 4 | 83 | -9 | 2
CCn1nc(C)c(/C=N/NC(=O)c2ccc3c(c2)c(C)c(C)n3Cc2ccccc2)c1C | 9 | -17 | -7 | -5 | 28 | 21
Cc1cccc(OCc2nnc(SCC(=O)c3ccccc3)o2)c1 | -13 | 9 | -13 | 3 | 7 | 34
[O-][n+]1ccc(C(O)c2ccccc2)cc1 (stereo not given) | -2 | 22 | -3 | 1 | 3 | -1
COc1cccc(C(=O)OC2CCCN(C)C2)c1 (stereo not given) | -11 | 6 | -23 | 2 | -16 | -18
COC(=O)NNC(=O)c1ccc(Cl)cc1Cl | -8 | -11 | 7 | -8 | -18 | -4
COc1cccc2c1cc1c(=O)n(CC(=O)NCCCN3CCN(C)CC3)nc(C)n12 | -9 | -5 | -22 | 0 | -21 | 3
Cc1ncc([N+](=O)[O-])n1CC(=O)Nc1ccc2c(c1)OCO2 | 5 | 1 | 4 | 1 | -8 | -11
O=C(CCCCCn1c(=S)[nH]c2cc3c(cc2c1=O)OCO3)N1CCN(Cc2ccccc2)CC1 | -6 | nt | 4 | nt | 21 | -43
Cc1cccc(N(CC(=O)Nc2ccccc2-c2ccccc2)S(=O)(=O)c2ccccc2)c1C | -18 | 53* | 1 | 18 | 24 | 14
S=c1[nH]c(-c2ccccc2)cn1/N=C/c1ccncc1 | -21 | 3 | -16 | -2 | -7 | 2
O=C(Nc1cccc(-c2cn3cccnc3n2)c1)c1ccc(Br)o1 | 2 | 9 | -3 | 5 | 71* | -1
O=C(NN=C1c2ccccc2-c2ccccc21)c1cccc(Br)c1 | 7 | -20 | -17 | -12 | 54 | -20
CC(C)C[C@@H](CN1C(=O)C(=O)NC[C@@H]1CC(C)C)NC(=O)Cc1ccccc1 | nt | nt | 7 | nt | nt | 12
C=C(C)C(=O)OC1(C(F)(F)F)Oc2cc(C)ccc2NC1=O (stereo not given) | 22 | 29 | 16 | 14 | -9 | -46
Cc1ccc2c(CN3CCC(C)CC3)cc(=O)oc2c1C | 4 | 54* | -69 | 24 | 0 | -63
Nc1cccc(Nc2ccccc2)c1 | -4 | 1 | 20 | -5 | 12 | -5
SMILES | GPR7 antagonist | HSF-1 act | Jurkat NFkB inh | HSF1 inh | T cruzi repl | 697 NFkB inh
Cc1ccc(C(=O)N2c3ccccc3CC2C)o1 (stereo not given) | 0 | 54* | -106 | 32 | -6 | -97
N#Cc1ccsc1NC(=O)c1cccc([N+](=O)[O-])c1 | -8 | 11 | -10 | 4 | -12 | 6
O=C(c1cccc(S(=O)(=O)N2CCCC2)c1)N1CCOCC1 | nt | nt | -5 | nt | nt | 14
O=C(/C=C/c1ccccc1Cl)NCCc1ccccc1 | -4 | 55* | -59 | 27 | 22 | -51
CS(=O)(=O)Nc1cccc(C2=NN(C(=O)CCCC(=O)O)C(c3cccs3)C2)c1 (stereo not given) | 1 | 63* | -3 | 18 | -9 | 3
N#C/C(=C(/O)c1ccc([N+](=O)[O-])s1)c1nc2ccccc2[nH]1 | -12 | -2 | -23 | -5 | 55* | -50
COc1ccc(/C=C/C(=O)OCC(=O)Nc2ccc3c(c2)OCO3)cc1 | nt | nt | 1 | nt | nt | 7
CC(C)(C)c1cc(C(c2cccnc2)N2CCN(CCO)CC2)cc(C(C)(C)C)c1O (stereo not given) | 3 | 76* | -12 | 63 | 61* | -23
Cc1c(C(=O)Nc2nc3ccccc3[nH]2)oc2ccc(Br)cc12 | -7 | 18 | -38 | -4 | 56* | -32
CCOC(=O)CC1C(=O)NCCN1C(=O)NC1CCCCC1 (stereo not given) | -7 | -12 | 10 | -4 | -22 | -3
CNS(=O)(=O)c1cccc(C(=O)OCC(=O)c2ccc3[nH]c(=O)[nH]c3c2)c1 | nt | nt | -8 | nt | nt | -6
O=C(NCc1ccco1)C1CC(O)CN1C(=O)Nc1ccccc1 (stereo not given) | -4 | ? | 7 | 17 | 16 | 12
CCOc1ccc2nc(N3C(=O)CNC3=S)sc2c1 | 6 | 62* | -57 | 27 | -36 | -185
O=C(NC12CC3CC(CC(C3)C1)C2)c1ccco1 | -6 | 4 | -13 | 4 | -1 | -18
COc1ccc(-c2csc(Nc3ccc(C)cn3)n2)cc1 | -14 | 13 | -99 | 5 | -25 | -72
Cc1ccc(C)c(-n2c(CNC(=O)c3ccco3)nnc2SCC(=O)N2CCc3ccccc32)c1 | -4 | 58* | -14 | 11 | 8 | -23
O=[N+]([O-])c1ccc(Oc2ccc(S(=O)(=O)Nc3ccccc3)cc2)cc1 | 58* | -12 | 2 | -4 | -20 | -27
O=C(O)CN1C(=O)/C(=C\c2cc(Br)ccc2OCc2ccccc2Cl)SC1=S | -22 | 14 | -12 | -7 | 15 | -5
O=C(CNC(=O)c1ccc(-c2ccccc2)cc1)OCc1c(Cl)cccc1Cl | -2 | -31 | 8 | -16 | 17 | -1
COc1ccc(C)cc1-n1c(=O)c2ccccc2c2ccccc2c1=O | -11 | 315* | nt | 236 | -10 | nt
CCOC(=O)C(=Cc1ccc(OCc2ccc([N+](=O)[O-])cc2)c(OC)c1)C(=O)OCC | 2 | 77* | -80 | 40 | -23 | 26
CCNC(=S)N1CCC(C(=O)c2ccc3c(c2)OCCO3)CC1 | -1 | 5 | -2 | -5 | 3 | 0
Cc1cc(=O)[nH]c(N/N=C/c2ccc(O)c(O)c2)n1 | -2 | 61* | -29 | 17 | -1 | -13
